The source of these data is ChEMBL document CHEMBL3868626, “Discovery of novel multi-target indole-based derivatives as potent and selective inhibitors of chikungunya virus replication” (Bioorg Med Chem, 2017).

The structures appear in SMILES notation. Calls of active or inactive are those of the source. The calls are words filed in the database; no cut-off is given here.

Data set [1] is described as follows: Cytotoxicity against African green monkey Vero cells assessed as reduction in metabolic activity by MTS/PMS based microscopic analysis. It counts as toxicity, cell-based. The settings on record: chlorocebus sabaeus. In short, it runs like this: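 Uninfected Vero cells exposed to compound dilution series; overall metabolic activity measured by MTS/PMS, with microscopic checks of cell/monolayer morphology. CC50 = concentration reducing metabolic activity by 50%, by logarithmic interpolation.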

Data set [2] relates to Chikungunya virus. Put plainly: Antiviral activity against Chikungunya virus 899 infected in African green monkey Vero cells assessed as inhibition of virus-induced cytopathogenic effect measured 5 days post infection by MTS/PMS based microscopic analysis. It counts as functional, cell-based. Particulars: Chikungunya virus, 899, Vero, 120 h. (In general: Cytopathic effects are the visible damage that an infection or toxin causes in cultured cells.)

Data set [3] is described as follows: Selectivity index, ratio of CC50 for African green monkey Vero cells to EC50 for Chikungunya virus 899 infected in African green monkey Vero cells. It counts as toxicity, cell-based. The settings on record: read-out: Ratio CC50/EC50. The procedure, abridged: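 Ratio of CC50 in uninfected Vero cells (MTS/PMS) to EC50 for inhibition of CHIKV 899-induced CPE in Vero cells, both from logarithmic interpolation.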

Data set [4] relates to Chikungunya virus. Put plainly: Antiviral activity against Chikungunya virus 899 infected in African green monkey Vero A cells assessed as reduction in viral RNA level incubated for 48 hrs by qRT-PCR analysis. It counts as functional, cell-based. The settings on record: for EC50: Chikungunya virus, 899, Vero. (In general: In qPCR the cycle at which signal appears reflects the starting amount.)

In another data set the test system is Semliki Forest virus. Put plainly: Antiviral activity against Semliki forest virus infected in African green monkey Vero A cells assessed as inhibition of virus-induced cytopathogenic effect measured 5 days post infection by MTS/PMS based microscopic analysis. It counts as functional, cell-based. The settings on record: 120 h.
In the next data set the test system is Sindbis virus. Put plainly: Antiviral activity against Sindbis virus infected in African green monkey Vero A cells assessed as inhibition of virus-induced cytopathogenic effect measured 5 days post infection by MTS/PMS based microscopic analysis. The settings on record: 120 h. It counts as functional, cell-based.
The test system of data set [5] is Chikungunya virus. Put plainly: Antiviral activity against Chikungunya virus 899 infected in African green monkey Vero A cells assessed as reduction in infectious virus particle production incubated for 48 hrs by end-point titration assay. It counts as functional, cell-based. Particulars: for EC50: Chikungunya virus, 899, Vero.
Data set [6] in a line: Cytotoxicity against African green monkey BGM cells. The settings on record: chlorocebus aethiops. It counts as toxicity, cell-based.
For data set [7], the system named is Chikungunya virus. Put plainly: Antiviral activity against Chikungunya virus 899 pseudoparticles infected in African green monkey BGM cells assessed as inhibition of pseudoparticles entry after 72 hrs by luciferase reporter gene assay. It counts as functional, cell-based. The settings on record: Chikungunya virus, 899, BGM. In short, it runs like this: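 BGM cells at 2.5 × 10^4/well adhered overnight; serial compound dilutions added, then cells infected with lentiviral pseudoparticles bearing CHIKV glycoproteins and firefly luciferase reporter. After 72 h cells lysed and intracellular luciferase activity measured as entry read-out. Mean ± SD, ≥3 independent experiments.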
On the technique in general: A reporter such as luciferase makes a cellular process visible.

In data set [8] the test system is Chikungunya virus. Put plainly: Antiviral activity against Chikungunya virus 899 infected in African green monkey Vero A cells assessed as inhibition of viral replication at post entry step by measuring reduction in intracellular viral RNA treated up to 6 hrs post infection measured after 24 hrs by qRT-PCR analysis. It counts as functional, cell-based.
The test system of data set [9] is Chikungunya virus. Put plainly: Antiviral activity against Chikungunya virus 899 infected in African green monkey Vero A cells assessed as inhibition of viral replication at post entry step by measuring reduction in intracellular viral RNA treated 2 hrs post infection measured after 24 hrs by qRT-PCR analysis. It counts as functional.
In data set [10] the test system is Chikungunya virus. Put plainly: Antiviral activity against Chikungunya virus assessed as inhibition of virus replication by cell based assay. It counts as functional.
Data set [11] concerns Chikungunya virus. Put plainly: Antiviral activity against Chikungunya virus 899 infected in African green monkey Vero A cells assessed as inhibition of viral replication by measuring reduction in intracellular viral RNA treated 2 hrs prior to infection measured after 24 hrs by qRT-PCR analysis. It counts as functional.

Take `Cn1c(C[S+]([O-])c2c(Cl)cccc2Cl)c(C(=O)OC(C)(C)C)c2cc(O)ccc21` (centres undefined): the CC50 in data set [1] was 151 µM. Further, the EC50 with Chikungunya virus [2] stood at 20 µM. Moreover, the selectivity ratio in data set [3] is 7.6.
For `Cn1c(CSc2ccccc2C(F)(F)F)c(C(=O)OC(C)(C)C)c2cc(O)c(Br)cc21` the same measures were 26 µM, 9.6 µM and 2.7.
For `Cn1c(CSc2ccc(Cl)cc2)c(C(=O)OC(C)(C)C)c2cc(O)ccc21` the same measures were 15 µM, 4.8 µM and 3.2.
For `CN(C)Cc1c(O)ccc2c1c(C(=O)OC(C)(C)C)c(C[S+]([O-])c1ccccc1C(F)(F)F)n2C` (centres undefined) the same measures were 66 µM, 22 µM and 3.
In the case of `Cn1c(C[S+]([O-])c2ccccc2C(F)(F)F)c(C(=O)OC(C)(C)C)c2cc(CO)ccc21` (centres undefined), the EC50 is 9 µM with Chikungunya virus [4]; 128 µM in the data set on Semliki Forest virus; 96 µM with Sindbis virus; 10 µM in the data set with Chikungunya virus [5]; 32 µM with Chikungunya virus [2]; 36 µM with Chikungunya virus [7]. Also, the figures for the CC50 in data set [1] and in data set [6] were > 468 µM and > 60 µM, respectively. In addition, in data set [3], the selectivity ratio is > 14.6.
For the compound `CN(C)Cc1c(O)c(Br)cc2c1c(C(=O)OC(C)(C)C)c(CSc1c(Cl)cccc1Cl)n2C`, in data set [1], the CC50 turned out to be 17 µM. For the same compound, the EC50 in the data set with Chikungunya virus [2] is ≥ 17 µM.
With `CN(C)Cc1c(O)ccc2c1c(C(=O)OC(C)(C)C)c(C[S+]([O-])c1c(Cl)cccc1Cl)n2C` (centres undefined), the CC50 in [1] came to 9.2 µM. The EC50 in the data set on Chikungunya virus [2] was 4.1 µM. In addition, the selectivity ratio in [3] worked out at 2.2.
Take `Cn1c(CSc2c(Cl)cccc2Cl)c(C(=O)OC(C)(C)C)c2cc(O)c(Br)cc21`: the CC50 in [1] turned out to be 13 µM. In addition, the EC50 in the data set with Chikungunya virus [2] is 5.7 µM. Further, the selectivity ratio in [3] worked out at 2.3.
For `Cn1c(C[S+]([O-])c2ccccc2C(F)(F)F)c(C(=O)OC(C)(C)C)c2cc(O)c(Br)cc21` (centres undefined) the same measures were 26 µM, 9.6 µM and 2.7.
For `Cn1c(C[S+]([O-])c2ccc(Cl)cc2)c(C(=O)OC(C)(C)C)c2cc(O)ccc21` (centres undefined) the same measures were 93 µM, 8.2 µM and 11.
The like results for `Cn1c(CSc2c(Cl)cccc2Cl)c(C(=O)OC(C)(C)C)c2cc(O)ccc21` were, in that order, 7.8 µM, 2.9 µM and 2.7.
Turning to `Cn1c(CSc2ccc(C(F)(F)F)cc2)c(C(=O)OC(C)(C)C)c2cc(O)ccc21`, the CC50 in [1] is 11 µM. Moreover, the EC50 with Chikungunya virus [2] stood at 3.6 µM. The selectivity ratio in data set [3] is 3.1.
`CN(C)Cc1c(O)c(Br)cc2c1c(C(=O)OC(C)(C)C)c(C[S+]([O-])c1ccccc1C(F)(F)F)n2C` (centres undefined): in [1], the CC50 stood at 56 µM. Also, the EC50 in the data set with Chikungunya virus [2] turned out to be 12 µM. Further, the selectivity ratio in data set [3] was found to be 4.6.
The like results for `Cn1c(CSc2ccc(F)cc2)c(C(=O)OC(C)(C)C)c2cc(O)ccc21` were, in that order, 11 µM, 4.5 µM and 3.2.
For `Cn1c(CSc2ccccc2C(F)(F)F)c(C(=O)OC(C)(C)C)c2cc(O)ccc21` the same measures were 19 µM, 3.4 µM and 4.1.
As for `Cn1c(C[S+]([O-])c2ccccc2C(F)(F)F)c(C(=O)OC(C)(C)C)c2cc(O)ccc21` (centres undefined), the Activity entry in the data set on Chikungunya virus [4] and in the data set with Chikungunya virus [5] was “Dose-dependent effect” in each case. For the same compound, the concentration for a half-maximal effect (EC50) came to 1 µM in the data set on Chikungunya virus [4]; 33 µM in the data set with Semliki Forest virus; 20 µM in the data set with Sindbis virus; 1 µM in the data set with Chikungunya virus [5]; 6.5 µM with Chikungunya virus [2]; 27 µM with Chikungunya virus [7]. The CC50 in data set [1] was determined as 156 µM; in data set [6], 50 µM. Moreover, in the data set with Chikungunya virus [8], the inhibition entry was “Active”. Moreover, in data set [3], the selectivity ratio was determined as 22.
For `Cn1c(C[S+]([O-])c2ccc(F)cc2)c(C(=O)OC(C)(C)C)c2cc(O)ccc21` (centres undefined), in [1], the CC50 was > 100 µM. For the same compound, the EC50 with Chikungunya virus [2] was 17 µM. Besides, in data set [3], the selectivity ratio was > 5.7.
On to `Cn1c(C[S+]([O-])c2ccc(C(F)(F)F)cc2)c(C(=O)OC(C)(C)C)c2cc(O)ccc21` (centres undefined), for which, in data set [1], the CC50 came out at 24 µM. The EC50 with Chikungunya virus [2] stood at 13 µM. For the same compound, the selectivity ratio in [3] turned out to be 1.9.
Turning to `CCOC(=O)c1c(CSc2ccccc2)n(C)c2cc(Br)c(O)c(CN(C)C)c12` [UMIFENOVIR], the CC50 was 161 µM in data set [1] and > 60 µM in data set [6]. The “inhibition (INH)” value in the data set on Chikungunya virus [9] and in the data set on Chikungunya virus [11] was >50% in each case. Further, the results for the EC50 in the data set on Chikungunya virus [2], in the data set with Chikungunya virus [10] and in the data set with Chikungunya virus [7] were 35 µM, < 10 µg/mL and 4.4 µM, respectively. Further, the selectivity ratio in data set [3] was found to be 4.6.
Regarding `Cn1c(C[S+]([O-])c2c(Cl)cccc2Cl)c(C(=O)OC(C)(C)C)c2cc(CO)ccc21` (centres undefined), the CC50 in data set [1] is 397 µM. Also, the EC50 with Chikungunya virus [2] came out at 30 µM. Moreover, in data set [3], the selectivity ratio was found to be 13.2.

The CC50 is the concentration giving 50% cytotoxicity. A word on the EC50: it is the concentration giving half of the maximal effect.
